Here are results for 18 compounds from publication PMC10286757 (Chemmedchem, 2022).

In one series the target is T1, PfCDPK4 (Plasmodium falciparum, UniProt Q8IBS5).
T1 sequence (Q8IBS5 1-528): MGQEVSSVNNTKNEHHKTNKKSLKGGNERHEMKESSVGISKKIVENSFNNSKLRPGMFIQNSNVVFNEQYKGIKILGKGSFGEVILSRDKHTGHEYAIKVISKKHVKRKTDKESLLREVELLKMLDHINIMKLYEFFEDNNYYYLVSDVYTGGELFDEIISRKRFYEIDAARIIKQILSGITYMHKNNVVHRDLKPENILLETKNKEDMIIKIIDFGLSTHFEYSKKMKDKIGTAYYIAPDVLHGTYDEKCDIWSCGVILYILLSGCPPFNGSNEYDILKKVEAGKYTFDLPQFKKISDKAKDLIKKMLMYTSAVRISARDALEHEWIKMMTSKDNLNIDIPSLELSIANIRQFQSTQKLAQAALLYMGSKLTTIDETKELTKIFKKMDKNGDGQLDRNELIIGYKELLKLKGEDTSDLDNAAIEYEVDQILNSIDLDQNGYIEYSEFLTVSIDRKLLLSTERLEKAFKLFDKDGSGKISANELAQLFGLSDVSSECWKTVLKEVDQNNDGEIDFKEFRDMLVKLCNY
The series can be described thus: Kinase Glo luciferase enzyme activity assay, recombinant PfCDPK4. Type of series: biochemical. In short, it runs like this:
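Recombinant PfCDPK4 was expressed in Rosetta E. coli at 20 °C by auto-induction, then purified by IMAC and size exclusion. The enzyme was used at 180 nM with 40 μM Syntide-2 and serial inhibitor dilutions in 20 mM HEPES pH 7.5, 0.1 % BSA, 10 mM MgCl2, ±1 mM CaCl2, 1 mM EGTA. Reactions were started with 10 μM ATP and run 90 min at 30 °C. Remaining ATP was read by Kinase-Glo luminescence, with positive and DMSO controls on each plate.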

Series [1] in a line: HeLa cell cytotoxicity assay. It is filed as cell-based. The note with it: human, HeLa cells. In short, it runs like this: (§1)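 HeLa cells were seeded at 2×10^4 per well in DMEM with 10 % FBS, 2 mM L-glutamine and antibiotics, then held overnight at 37 °C in 5 % CO2. Test compound was added to a final 20 μM for 48 h. Resazurin was then added to a final 50 μM for 4 h, and resorufin fluorescence was read at Ex560/Em590. Cell-free background was subtracted and results expressed as % viability against untreated wells.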

The subject of series [2] is Plasmodium falciparum strain 3D7. Kind of series: parasite lactate dehydrogenase. Type of series: cell-based. The following applies: for viability at 20 µM / IC50: Plasmodium falciparum, 3D7, 48 h; for viability at 20 µM: read-out: Pf 3D7 % cell viability at 20 μM; for antiplasmodial activity in vitro (in words): Pf 3D7, pLDH assay, low micromolar range; for IC50: read-out: Pf 3D7 IC50.

Another series has as its system HeLa cells. The series can be described thus: HeLa cell cytotoxicity assay. The following applies: single concentration 20 μM. It is filed as cell-based. In short, it runs like this: as §1

Where only a bound is given, the exact number is not on record here.

The IC50 is the point on the concentration scale where inhibition reaches its midpoint. By viability is commonly meant a read-out of living cells in per cent, often relative to untreated cells. For `COc1ccc(-c2cn(CCC3CCN(C(=O)OC(C)(C)C)CC3)c3ncnc(N)c23)cc1OC` [2 l, tert ‐Butyl 4‐{2‐[4‐amino‐5‐(3,4‐dimethoxyphenyl)‐7H‐pyrrolo[2,3‐d]pyrimidin‐7‐yl]ethyl}piperidine‐1‐carboxylate], on PfCDPK4, the IC50 is greater than 2 µM. Also, the viability at 48 h, 20 µM in series [1] was determined as 82.4 ± 1.4%. Also, in series [2], the viability at 20 µM was determined as 66.8 ± 3.9%.

For the compound `CCOc1ccc2cc(-c3cn(CC4CC4)c4ncnc(N)c34)ccc2c1` [2 b, 7‐(Cyclopropylmethyl)‐5‐(2‐ethoxynaphthalen‐6‐yl)‐7H‐pyrrolo[2,3‐d]pyrimidin‐4‐amine], the IC50 on PfCDPK4 was found to be 0.369 ± 0.138 µM. In addition, the viability at 48 h, 20 µM in series [1] was 79.8 ± 3.3%. For the same compound, in series [2], the “antiplasmodial activity in vitro (in words)” value (“antiplasmodial activity” below) was “moderate antiplasmodial activity”, the viability at 20 µM was 24.1 ± 3.8% and the concentration for half-maximal inhibition (IC50) worked out at 18.7 ± 0.8 µM.

`CCOc1ccc2cc(-c3cn(CC4CCN(C(C)=O)CC4)c4ncnc(N)c34)ccc2c1` [2 g, 1‐{4‐[(4‐Amino‐5‐(2‐ethoxynaphthalen‐6‐yl)‐7H‐pyrrolo[2,3‐d]pyrimidin‐7‐yl)methyl]piperidin‐1‐yl}ethanone]: the IC50 on PfCDPK4 stood at 0.53 ± 0.185 µM. In addition, the viability at 48 h, 20 µM in series [1] came out at 92.8 ± 5.7%. In series [2], the “antiplasmodial activity” value is listed as “moderate antiplasmodial activity”, the viability at 20 µM is 9.3 ± 1.6% and the 50% inhibitory concentration (IC50) worked out at 14.2 ± 1.7 µM.

On to `COc1ccc2cc(-c3cn(CC4CC4)c4ncnc(N)c34)ccc2c1` [2 a, 7‐(Cyclopropylmethyl)‐5‐(2‐methoxynaphthalen‐6‐yl)‐7H‐pyrrolo[2,3‐d]pyrimidin‐4‐amine], for which the viability at 48 h, 20 µM in series [1] turned out to be 93.6 ± 7.1%. The viability at 20 µM in series [2] came out at 103 ± 8%.

For the compound `COc1ccc(-c2cn(CC3CC3)c3ncnc(N)c23)cc1OC` [2 e, 7‐(Cyclopropylmethyl)‐5‐(3,4‐dimethoxyphenyl)‐7H‐pyrrolo[2,3‐d]pyrimidin‐4‐amine], the IC50 on PfCDPK4 was greater than 2 µM. Further, the viability at 48 h, 20 µM in series [1] turned out to be 88.8 ± 0.7%. Further, the viability at 20 µM in series [2] was found to be 110 ± 10.9%.

In the case of `COc1ccccc1-c1cn(CC2CC2)c2ncnc(N)c12` [2 d, 7‐(Cyclopropylmethyl)‐5‐(2‐methoxyphenyl)‐7H‐pyrrolo[2,3‐d]pyrimidin‐4‐amine], the IC50 on PfCDPK4 is greater than 2 µM. In addition, the viability at 48 h, 20 µM in series [1] is 63.8 ± 1.5%. Moreover, the viability at 20 µM in series [2] stood at 107 ± 6%.

Take `COc1ccccc1-c1cn(CC2CCN(C(C)=O)CC2)c2ncnc(N)c12` [2 i, 1‐{4‐[(4‐Amino‐5‐(2‐methoxyphenyl)‐7H‐pyrrolo[2,3‐d]pyrimidin‐7‐yl)methyl]piperidin‐1‐yl}ethanone]: at PfCDPK4, the IC50 is greater than 2 µM. For the same compound, in series [1], the viability at 48 h, 20 µM is 93.3 ± 3.2%. The viability at 20 µM in series [2] is 121 ± 8.6%.

Consider `CCOCCOc1ccc2cc(-c3cn(CC4CCN(C(C)=O)CC4)c4ncnc(N)c34)ccc2c1` [2 h, 1‐{4‐{[5‐(2‐(2‐Ethoxyethoxy)naphthalen‐6‐yl)‐4‐amino‐7H‐pyrrolo[2,3‐d]pyrimidin‐7‐yl]methyl}piperidin‐1‐yl}ethanone], for which the IC50 at PfCDPK4 is greater than 2 µM. The viability at 48 h, 20 µM in series [1] was determined as 94.4 ± 9.3%. Moreover, in series [2], the viability at 20 µM turned out to be 62.2 ± 9%.

In the case of `COc1ccc2cc(-c3cn(CC4CCN(C(C)=O)CC4)c4ncnc(N)c34)ccc2c1` [2 f, 1‐{4‐[(4‐Amino‐5‐(2‐methoxynaphthalen‐6‐yl)‐7H‐pyrrolo[2,3‐d]pyrimidin‐7‐yl)methyl]piperidin‐1‐yl}ethanone], on PfCDPK4, the half-inhibitory concentration (IC50) turned out to be 0.21 ± 0.068 µM. For the same compound, the viability at 48 h, 20 µM in series [1] was 92.1 ± 3.1%. The viability at 20 µM in series [2] worked out at 35.3 ± 2.2%.

Take `CCN(CC)CCCC(C)Nc1ccnc2cc(Cl)ccc12` (stereo not shown) [Chloroquine, reference compound]: the half-maximal inhibitory concentration (IC50) in series [2] was found to be 0.015 µM.

Turning to `COc1ccc(-c2cn(CC3CCN(C(C)=O)CC3)c3ncnc(N)c23)cc1OC` [2 j, 1‐{4‐[(4‐Amino‐5‐(3,4‐dimethoxyphenyl)‐7H‐pyrrolo[2,3‐d]pyrimidin‐7‐yl)methyl]piperidin‐1‐yl}ethanone], on PfCDPK4, the IC50 is greater than 2 µM. In addition, the viability at 48 h, 20 µM in series [1] stood at 79.3 ± 0.8%. In series [2], the “antiplasmodial activity” value is “moderate antiplasmodial activity”, the viability at 20 µM came to 2.8 ± 3.9% and the 50% inhibitory concentration (IC50) turned out to be 12.1 ± 11.4 µM.

As for `COc1ccccc1-c1cn(Cc2ccccc2)c2ncnc(N)c12` [2 p, 7‐Benzyl‐5‐(2‐methoxyphenyl)‐7H‐pyrrolo[2,3‐d]pyrimidin‐4‐amine], the viability at 48 h, 20 µM in series [1] was determined as 97 ± 12.5%. Also, the viability at 20 µM in series [2] stood at 72.4 ± 13.3%.

With `COc1ccccc1-c1cn(CCN2CCOCC2)c2ncnc(N)c12` [2 n, 5‐(2‐Methoxyphenyl)‐7‐(2‐morpholinoethyl)‐7H‐pyrrolo[2,3‐d]pyrimidin‐4‐amine], on PfCDPK4, the concentration for half-maximal inhibition (IC50) was greater than 2 µM. In series [1], the viability at 48 h, 20 µM turned out to be 112 ± 2.8%. For the same compound, in series [2], the viability at 20 µM amounted to 95 ± 1%.

For `CCOc1ccc2cc(-c3cn(CCN4CCOCC4)c4ncnc(N)c34)ccc2c1` [2 m, 5‐(2‐Ethoxynaphthalen‐6‐yl)‐7‐(2‐morpholinoethyl)‐7H‐pyrrolo[2,3‐d]pyrimidin‐4‐amine], in series [1], the viability at 48 h, 20 µM was found to be 47 ± 7%. For the same compound, the “cytotoxicity in vitro in HeLa cell assay (in words)” value in the series with HeLa cells is given as “moderate cytotoxicity”. Besides, in series [2], the “antiplasmodial activity” value is “moderate antiplasmodial activity”, the viability at 20 µM came to 12 ± 2.6% and the IC50 was 8.2 ± 3.1 µM.

In the case of `COc1ccc(-c2cn(CCN3CCOCC3)c3ncnc(N)c23)cc1OC` [2 o, 5‐(3,4‐Dimethoxyphenyl)‐7‐(2‐morpholinoethyl)‐7H‐pyrrolo[2,3‐d]pyrimidin‐4‐amine], the concentration for half-maximal inhibition (IC50) on PfCDPK4 was greater than 2 µM. In series [1], the viability at 48 h, 20 µM was 88 ± 11.8%. Besides, the viability at 20 µM in series [2] was found to be 57 ± 6.6%.

As for `COc1ccccc1-c1cn(CCC2CCN(C(=O)OC(C)(C)C)CC2)c2ncnc(N)c12` [2 k, tert ‐Butyl 4‐{2‐[4‐amino‐5‐(2‐methoxyphenyl)‐7H‐pyrrolo[2,3‐d]pyrimidin‐7‐yl]ethyl}piperidine‐1‐carboxylate], in series [1], the viability at 48 h, 20 µM amounted to 78.9 ± 0.1%. Further, the viability at 20 µM in series [2] was found to be 62 ± 2.1%.

`CCOCCOc1ccc2cc(-c3cn(CC4CC4)c4ncnc(N)c34)ccc2c1` [2 c, 5‐[2‐(2‐Ethoxyethoxy)naphthalen‐6‐yl]‐7‐(cyclopropylmethyl)‐7H‐pyrrolo[2,3‐d]pyrimidin‐4‐amine]: the viability at 48 h, 20 µM in series [1] was found to be 73 ± 4.1%. Moreover, the viability at 20 µM in series [2] is 93.1 ± 1.4%.

Take `COc1ccc(-c2cn(Cc3ccccc3)c3ncnc(N)c23)cc1OC` [2 q, 7‐Benzyl‐5‐(3,4‐dimethoxyphenyl)‐7H‐pyrrolo[2,3‐d]pyrimidin‐4‐amine]: in series [1], the viability at 48 h, 20 µM worked out at 95.4 ± 0.5%. Moreover, in series [2], the viability at 20 µM was 110 ± 4.2%.
